# Results: ChEMBL document CHEMBL1159058, “Triazoloacridin-6-ones as novel inhibitors of the quinone oxidoreductases NQO1 and NQO2” (Bioorg Med Chem, 2010)
# Key:
# [1] = test system: HCT-116; assay: Cytotoxicity against human HCT116 cells after 24 hrs by MTT assay; assay type: functional, cell-based; settings: HCT-116, 24 h
# Method in brief: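 HCT116 cells were kept in RPMI 1640 with 10% FCS and 2 mM L-glutamine, plated at 2 × 10³ cells/well, 37 °C, 5% CO₂. Drug was given for 24 h, then removed, and cells regrew 3 days in fresh medium. Read-out was MTT for 4 h, formazan dissolved in DMSO, OD read. IC50 is 50% OD reduction vs untreated/vehicle controls. At least three repeats.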
# [2] = test system: Nucleic Acid; assay: Binding affinity to salmon sperm DNA assessed as change in melting temperature at 10 uM under low salt concentration by spectrophotometry; assay type: nucleic-acid assay; settings: Salmonidae
# Method in brief: (§1)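 Salmon sperm DNA at 20 µg/ml was treated with 10 µM compound at high (physiological) or low salt; the low-salt buffer was 7.5 mM NaH₂PO₄, 1 mM EDTA, pH 7.0. Cuvettes were heated from 37 to 98 °C with A260 read every degree. Tm change is in °C, SD from three independent experiments.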
# [3] = test system: HCT-116; assay: Cytotoxicity against human HCT116 cells after 96 hrs by MTT assay; assay type: functional, cell-based; settings: HCT-116, 96 h
# Method in brief: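 HCT116 cells were grown in RPMI 1640 with 10% FCS and 2 mM L-glutamine, seeded at 2 × 10³ cells/well, 37 °C, 5% CO₂. Drug exposure was continuous for 4 days at 37 °C. MTT was then added for 4 h and formazan dissolved in DMSO for OD reading. IC50 is 50% OD drop relative to untreated and/or vehicle cells. At least three repeats.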
# [4] = test system: Nucleic Acid; assay: Binding affinity to salmon sperm DNA assessed as change in melting temperature at 10 uM under high salt concentration by spectrophotometry; assay type: nucleic-acid assay; settings: Salmonidae; method in brief: as §1
# [5] = target: T1, Ribosyldihydronicotinamide dehydrogenase [quinone] (Homo sapiens, UniProt P16083); assay: Inhibition of human recombinant NQO2 by spectrophotometry
# T1 sequence (P16083 whole entry): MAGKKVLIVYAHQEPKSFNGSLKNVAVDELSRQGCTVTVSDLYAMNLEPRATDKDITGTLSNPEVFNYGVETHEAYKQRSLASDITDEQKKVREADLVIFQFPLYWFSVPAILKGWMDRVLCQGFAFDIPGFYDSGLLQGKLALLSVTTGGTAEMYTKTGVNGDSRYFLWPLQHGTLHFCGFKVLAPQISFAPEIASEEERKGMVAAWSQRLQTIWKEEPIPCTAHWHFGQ
# Method in brief: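 Recombinant human NQO2 was diluted in 50 mM phosphate to give about 0.1 absorbance/min. Reaction mix: 50 mM phosphate pH 7.4 with 200 µM NRH as cofactor, 40 µM DCPIP and inhibitor in DMSO (1.0% v/v final), 37 °C. DCPIP reduction was followed at 600 nm.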
# [6] = target: NAD(P)H dehydrogenase [quinone] 1 (Homo sapiens, UniProt P15559); assay: Inhibition of human recombinant NQO1 by spectrophotometry
# Chain of NAD(P)H dehydrogenase [quinone] 1 (P15559 whole entry): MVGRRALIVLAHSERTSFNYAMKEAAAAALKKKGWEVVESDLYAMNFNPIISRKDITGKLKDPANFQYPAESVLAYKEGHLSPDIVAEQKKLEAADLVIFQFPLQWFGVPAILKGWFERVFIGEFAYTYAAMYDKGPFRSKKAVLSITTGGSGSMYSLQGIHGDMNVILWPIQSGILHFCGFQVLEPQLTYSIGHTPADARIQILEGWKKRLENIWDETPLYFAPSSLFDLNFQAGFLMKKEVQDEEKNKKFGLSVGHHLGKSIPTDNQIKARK
# [7] = test system: Nucleic Acid; assay: Binding affinity to salmon sperm DNA assessed as melting temperature at 10 uM under low salt concentration by spectrophotometry; assay type: nucleic-acid assay; settings: Salmonidae
SMILES,IC50 [1],ΔTm [2],IC50 [3],ΔTm [4],IC50 [5],IC50 [6],Tm [7]
O=c1c2ccccc2n2nnc3ccc(NCCc4ccccc4)c1c32,3.5 µM,1.7 °C,0.803 µM,0.31 °C,0.567 µM,3.28 µM,–
COc1ccc(Nc2ccc3nnn4c5ccccc5c(=O)c2c34)cc1,1.9 µM,0.2 °C,0.63 µM,0.19 °C,0.098 µM,–,–
COc1ccc2c(c1)c(=O)c1c(NCCCO)ccc3nnn2c31,1.5 µM,3.2 °C,0.627 µM,0.19 °C,0.517 µM,–,–
C[N+](C)([O-])CCNc1ccc2nnn3c4ccc(Br)cc4c(=O)c1c23,48 µM,0.1 °C,12 µM,0.45 °C,0.117 µM,–,–
C[N+](C)([O-])CCNc1ccc2nnn3c4ccccc4c(=O)c1c23,80 µM,0.5 °C,23.8 µM,0.22 °C,0.167 µM,–,–
COc1ccc2c(c1)c(=O)c1c(NCC[N+](C)(C)[O-])ccc3nnn2c31,57 µM,0.15 °C,18.8 µM,0.3 °C,0.098 µM,–,80 °C
O=c1c2ccccc2n2nnc3ccc(NCCCO)c1c32,0.99 µM,3 °C,0.63 µM,1.48 °C,0.483 µM,–,–
COc1ccc2c(c1)c(=O)c1c(NCCc3ccccc3)ccc3nnn2c31,12.5 µM,1.7 °C,0.711 µM,0.08 °C,0.35 µM,3.93 µM,–
O=c1c2cc(Br)ccc2n2nnc3ccc(NCCCO)c1c32,2.8 µM,3 °C,0.715 µM,0.42 °C,0.987 µM,–,–
CN(C)CCNc1ccc2nnn3c4ccc(F)cc4c(=O)c1c23,1.2 µM,2.6 °C,0.465 µM,0.03 °C,0.783 µM,–,–
CC(C)CCNc1ccc2nnn3c4ccccc4c(=O)c1c23,3.2 µM,2 °C,0.815 µM,0.23 °C,0.427 µM,–,–
CN(C)CCNc1ccc2nnn3c4ccccc4c(=O)c1c23,20.5 µM,1.7 °C,12.4 µM,0.33 °C,1.83 µM,1.8 µM,–
CN(C)CCNc1ccc2nnn3c4ccc(Br)cc4c(=O)c1c23,1.6 µM,2.6 °C,0.495 µM,0.2 °C,1.48 µM,–,–
COc1cccc2c1C(=O)c1c(O)c3c(c(O)c1C2=O)C[C@@](O)(C(=O)CO)C[C@@H]3O[C@H]1C[C@H](N)[C@H](O)[C@H](C)O1,–,8 °C,–,–,–,–,88 °C
CC(C)CCNc1ccc2nnn3c4ccc(Br)cc4c(=O)c1c23,27 µM,1.9 °C,7 µM,0.09 °C,0.767 µM,–,–
COc1ccc2c(c1)c(=O)c1c(NCCN(C)C)ccc3nnn2c31,1 µM,2.9 °C,0.333 µM,0.08 °C,1.33 µM,0.111 µM,83 °C
